Results collected from several papers.
Each line is one published result; the experiments were not run side by side.
Target: Serine/threonine-protein kinase WNK2 (WNK2, Homo sapiens, UniProt Q9Y3S1)

| Structure (SMILES) | assay | setting | quantity | result |
| --- | --- | --- | --- | --- |
| COc1cccc(CNC(=O)c2nc3scc(COCc4ccc(C(=O)O)cc4)c3c(=O)[nH]2)c1 | cell-free assay, competition with immobilised ligand | 1 µM | remaining binding | 54.2% |
| CCN(CC)CCNC(=O)c1c(C)[nH]c(/C=C2\C(=O)Nc3ccc(F)cc32)c1C | enzyme activity, inhibitor | 0.3 µM | inhibition | 3% |
| O=C1NC(=O)c2cc(Nc3ccc(F)cc3)c(Nc3ccc(F)cc3)cc21 | cell-free assay | 0.5 µM | remaining signal | 110% |
| CN1CC(Oc2cnc(C#N)cc2-c2ccn3nc(NC(=O)C4CC4)cc3c2)C1 | enzyme activity, inhibitor | 1 µM | inhibition | 8% |
| Cc1ccc(Nc2nccc(N(C)c3ccc4c(C)n(C)nc4c3)n2)cc1S(N)(=O)=O | enzyme activity, inhibitor | 0.3 µM | inhibition | 2% |
| CCCOc1ccc(OC)c(F)c1C(=O)c1ccc(C(=O)N[C@@H]2CNC[C@H]2NC(=O)c2ccc3[nH]ncc3c2)cc1 | enzyme activity, inhibitor | 10 µM | remaining activity | 92% |
| O=C(N1CCS(=O)(=O)CC1)N1C[C@H](c2ccc(OC(F)(F)F)cc2)C[C@H](c2nc(C3CC3)no2)C1 | cell-free assay, competition with immobilised ligand | 1 µM | remaining binding | 73% |
| Cc1cc(NC(=O)c2cccc3cc(-c4cccc5[nH]nc(N)c45)ccc23)ccc1F | enzyme activity, inhibitor | 0.1 µM | activity vs control | 98% |
| CC(=O)N1CCC(c2ccc(C(=O)NC(=N)N)cc2C(F)(F)F)CC1 | cell-free assay, competition with immobilised ligand | 1 µM | remaining binding | 98% |
| Cc1ccc(NC(=O)c2ccc(C)c(C(F)(F)F)c2)cc1C#Cc1nn(C2CCC(O)CC2)c2ncnc(N)c12 (stereo not drawn) | cell-free assay | 10 µM | remaining signal | 105% |
| O=C(Nc1cnn(-c2csc(C(=O)NC3COC3)c2)c1)Nc1ccccc1Cl | enzyme activity, inhibitor | 5 µM | remaining activity | 96.3% |
| CC(C)(C)c1nc(-c2cccc(NS(=O)(=O)c3c(F)cccc3F)c2F)c(-c2ccnc(N)n2)s1 | enzyme activity, inhibitor, radiometric | 1 µM | remaining activity | 103% |
| CN(c1nccc(-c2cnn3ncccc23)n1)C1CC1 | binding | 1 µM | remaining binding | 100% |
| CNC(=O)c1cc(Oc2ccc(NC(=O)Nc3ccc(Cl)c(C(F)(F)F)c3)cc2)ccn1 | enzyme activity, inhibitor | 0.3 µM | inhibition | 1% |
| COCCOc1nc(-c2ccc(Cl)nc2)nc2c1CN(C(=O)c1ncn3ccccc13)CC2 | cell-free assay, competition with immobilised ligand | 0.1 µM | remaining binding | 100% |
| Cc1sc(C(=O)NC2COC2)cc1-n1cc(NC(=O)Nc2c(F)cccc2Cl)cn1 | enzyme activity, inhibitor | 10 µM | remaining activity | 91.1% |
| CO[C@@H](C)c1c(Nc2ccc([C@@H](N(C)C(=O)C3CCS(=O)(=O)CC3)C(F)(F)F)cc2)cnc2cc(Cl)nn12 | cell-free assay, competition with immobilised ligand | 1 µM | remaining binding | 100% |
| CCCS(=O)(=O)Nc1ccc(F)c(C(=O)c2c[nH]c3ncc(-c4ccc(Cl)cc4)cc23)c1F | enzyme activity, inhibitor | 1 µM | inhibition | < 10% |
